Results as given in ChEMBL document CHEMBL1944562, “Design, synthesis of some new (2-aminothiazol-4-yl)methylester derivatives as possible antimicrobial and antitubercular agents” (2012).
Converted amounts (≈) assume the structure as drawn.

How the values were obtained:
Assay type in all cases: functional
Aspergillus fumigatus [1] = experiment: Antifungal activity against Aspergillus fumigatus NCIM N0.902 at MIC after 3 to 4 days
Summary of the method: (§1)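 Fungal suspension made by transferring a loopful of culture to 3 mL saline and seeding agar plates, 20 mL agar per dish, dried 1 h at 37 °C. Punched wells loaded with test compound in DMSO at its MIC. DMSO-only control. Triplicate plates held 3-4 days at 37 °C. Inhibition zone diameter measured.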

[2] = test system: Mycolicibacterium fortuitum; experiment: Antitubercular activity against Mycobacterium fortuitum ATCC 19542 after 7 days by resazurin assay; details: ATCC 19542, 168 h
Summary of the method: (§2)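 Middlebrook 7H9 broth with 10% OADC, culture adjusted to McFarland 2. 50 µL culture added to 150 µL fresh medium. Stocks at 2 mg/mL in DMF, tested first at 1, 10 and 100 µg/mL, then at 0.3125-5 µg/mL. DMF controls. After 7 days at 37 °C, 0.01% resazurin added. Blue-to-pink change read for MIC.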

Candida albicans [3] = experiment: Antifungal activity against Candida albicans after 3 to 4 days by serial plate dilution method
Staphylococcus aureus [4] = experiment: Antibacterial activity against Staphylococcus aureus ATCC 25923 at […] after 3 to 4 days
Summary of the method: (§3)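 Agar well diffusion on seeded agar plates, 20 mL agar per dish, dried 1 h at 37 °C. Wells punched and loaded with test compound in DMSO at its MIC. DMSO-only control. Plates run in triplicate and kept 3-4 days at 37 °C. Inhibition zone diameter measured.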

Aspergillus fumigatus [5] = experiment: Antifungal activity against Aspergillus fumigatus NCIM N0.902 after 3 to 4 days by serial plate dilution method
[6] = test system: Trichophyton mentagrophytes; experiment: Antifungal activity against Trichophyton mentagrophytes after 3 to 4 days by serial plate dilution method
Aspergillus flavus [7] = experiment: Antifungal activity against Aspergillus flavus NCIM N0.524 at MIC after 3 to 4 days; summary of the method: as §1
Candida albicans [8] = experiment: Antifungal activity against Candida albicans at MIC after 3 to 4 days; summary of the method: as §1
[9] = test system: Trichophyton mentagrophytes; experiment: Antifungal activity against Trichophyton mentagrophytes at MIC after 3 to 4 days; summary of the method: as §1
Talaromyces marneffei [10] = experiment: Antifungal activity against Penicillium marneffei after 3 to 4 days by serial plate dilution method
Pseudomonas aeruginosa [11] = experiment: Antibacterial activity against Pseudomonas aeruginosa ATCC 27853 after 16 to 18 hrs by […]
Bacillus subtilis [12] = experiment: Antibacterial activity against Bacillus subtilis at MIC after 3 to 4 days; summary of the method: as §3
[13] = test system: Mycobacterium tuberculosis; experiment: Antitubercular activity against Mycobacterium tuberculosis H37Rv assessed as growth inhibition after 7 days by resazurin assay
Summary of the method: (§4)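 M. tuberculosis H37Rv ATCC 27294 grown in Middlebrook 7H9 broth with 10% OADC and adjusted to McFarland 2. Culture was diluted 1:4 into fresh medium. Compounds came from 2 mg/mL DMF stocks, screened first at 1, 10 and 100, then at 0.3125–5. DMF-only controls were included. After 7 days at 37 °C, 0.01% resazurin was added; a blue-to-pink change marked growth, and the MIC was read.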

Staphylococcus aureus [14] = experiment: Antibacterial activity against Staphylococcus aureus ATCC 25923 after 16 to 18 hrs by serial plate dilution method
Escherichia coli [15] = experiment: Antibacterial activity against Escherichia coli ATCC 25922 at MIC after 3 to 4 days; summary of the method: as §3
Escherichia coli [16] = experiment: Antibacterial activity against Escherichia coli ATCC 25922 after 16 to 18 hrs by […]
Aspergillus flavus [17] = experiment: Antifungal activity against Aspergillus flavus NCIM N0.524 after 3 to 4 days by serial plate dilution method
Talaromyces marneffei [18] = experiment: Antifungal activity against Penicillium marneffei at MIC after 3 to 4 days; summary of the method: as §1
Klebsiella pneumoniae [19] = experiment: Antibacterial activity against Klebsiella pneumoniae at MIC after 3 to 4 days; summary of the method: as §3
Bacillus subtilis [20] = experiment: Antibacterial activity against Bacillus subtilis after 16 to 18 hrs by […]
Pseudomonas aeruginosa [21] = experiment: Antibacterial activity against Pseudomonas aeruginosa ATCC 27853 at MIC after 3 to 4 days; summary of the method: as §3
[22] = test system: Mycolicibacterium smegmatis; experiment: Antitubercular activity against Mycobacterium smegmatis ATCC 19420 after 7 days by resazurin assay; details: ATCC 19420, 168 h; summary of the method: as §2
Klebsiella pneumoniae [23] = experiment: Antibacterial activity against Klebsiella pneumoniae after 16 to 18 hrs by […]
[24] = test system: Mycobacterium tuberculosis; experiment: Antitubercular activity against Mycobacterium tuberculosis H37Rv after 7 days by resazurin assay; details: 168 h; summary of the method: as §4

SMILES | diameter of the inhibition zone (DIZ) (Aspergillus fumigatus [1]) [mm] | MIC [2] [mg/L] | MIC (Candida albicans [3]) [mg/L] | diameter of the inhibition zone (DIZ) (Staphylococcus aureus [4]) [mm] | MIC (Aspergillus fumigatus [5]) [mg/L] | MIC [6] [mg/L] | diameter of the inhibition zone (DIZ) (Aspergillus flavus [7]) [mm] | diameter of the inhibition zone (DIZ) (Candida albicans [8]) [mm] | diameter of the inhibition zone (DIZ) [9] [mm] | MIC (Talaromyces marneffei [10]) [mg/L] | MIC (Pseudomonas aeruginosa [11]) [mg/L] | diameter of the inhibition zone (DIZ) (Bacillus subtilis [12]) [mm] | growth inhibition (GI) [13] [%] | MIC (Staphylococcus aureus [14]) [mg/L] | diameter of the inhibition zone (DIZ) (Escherichia coli [15]) [mm] | MIC (Escherichia coli [16]) [mg/L] | MIC (Aspergillus flavus [17]) [mg/L] | diameter of the inhibition zone (DIZ) (Talaromyces marneffei [18]) [mm] | diameter of the inhibition zone (DIZ) (Klebsiella pneumoniae [19]) [mm] | MIC (Bacillus subtilis [20]) [mg/L] | further results
Nc1nc(COC(=O)c2ccc3ccccc3c2)cs1 | 11 | 10 (≈ 35.2 µM) | 6.25 (≈ 22 µM) | 16 | 12.5 (≈ 44 µM) | 12.5 (≈ 44 µM) | 11 | 16 | 11 | 12.5 (≈ 44 µM) | 6.25 (≈ 22 µM) | 16 | <90 | 6.25 (≈ 22 µM) | 16 | 6.25 (≈ 22 µM) | 12.5 (≈ 44 µM) | 11 | 16 | 6.25 (≈ 22 µM) | diameter of the inhibition zone (DIZ) (Pseudomonas aeruginosa [21]): 16 mm; MIC [22]: 10 mg/L (≈ 35.2 µM); MIC (Klebsiella pneumoniae [23]): 6.25 mg/L (≈ 22 µM); MIC [24]: 2.5 mg/L (≈ 8.79 µM)
Nc1nc(COC(=O)C2(c3ccc(Cl)cc3)CC2)cs1 | <10 | 1.25 (≈ 4.05 µM) | 25 (≈ 81 µM) | 11 | 25 (≈ 81 µM) | 25 (≈ 81 µM) | <10 | <10 | <10 | 25 (≈ 81 µM) | 12.5 (≈ 40.5 µM) | 11 | 90 | 12.5 (≈ 40.5 µM) | 16 | 6.25 (≈ 20.2 µM) | 25 (≈ 81 µM) | <10 | 16 | 12.5 (≈ 40.5 µM) | diameter of the inhibition zone (DIZ) (Pseudomonas aeruginosa [21]): 11 mm; MIC [22]: 1 mg/L (≈ 3.24 µM); MIC (Klebsiella pneumoniae [23]): 6.25 mg/L (≈ 20.2 µM); MIC [24]: 1 mg/L (≈ 3.24 µM)
Nc1nc(COC(=O)c2c(F)cccc2Cl)cs1 | <10 | 10 (≈ 34.9 µM) | 12.5 (≈ 43.6 µM) | 16 | 25 (≈ 87.2 µM) | 25 (≈ 87.2 µM) | <10 | 11 | <10 | 25 (≈ 87.2 µM) | 12.5 (≈ 43.6 µM) | 16 | 95 | 6.25 (≈ 21.8 µM) | <10 | 25 (≈ 87.2 µM) | 25 (≈ 87.2 µM) | <10 | 11 | 6.25 (≈ 21.8 µM) | diameter of the inhibition zone (DIZ) (Pseudomonas aeruginosa [21]): 11 mm; MIC [22]: 10 mg/L (≈ 34.9 µM); MIC (Klebsiella pneumoniae [23]): 12.5 mg/L (≈ 43.6 µM); MIC [24]: 0.625 mg/L (≈ 2.18 µM)
Nc1nc(COC(=O)c2ccc(Br)cc2)cs1 | <10 | > 100 | 6.25 (≈ 20 µM) | <10 | 25 (≈ 79.8 µM) | 12.5 (≈ 39.9 µM) | <10 | 16 | 11 | 25 (≈ 79.8 µM) | 25 (≈ 79.8 µM) | <10 | <90 | 25 (≈ 79.8 µM) | <10 | 25 (≈ 79.8 µM) | 25 (≈ 79.8 µM) | <10 | 16 | 25 (≈ 79.8 µM) | diameter of the inhibition zone (DIZ) (Pseudomonas aeruginosa [21]): <10 mm; MIC [22]: 2.5 mg/L (≈ 7.98 µM); MIC (Klebsiella pneumoniae [23]): 6.25 mg/L (≈ 20 µM); MIC [24]: 2.5 mg/L (≈ 7.98 µM)
